Measured values as given in ChEMBL document CHEMBL1142174, “Pyrazinoic acid and its n-propyl ester inhibit fatty acid synthase type I in replicating tubercle bacilli” (2007).
Converted amounts (≈) assume the structure as drawn.

How the values were obtained:
[1] = tested on: Mycobacterium tuberculosis; experiment: Antimicrobial activity against Mycobacterium tuberculosis at pH 6 by broth microdilution test; assay type: functional
[2] = tested on: Mycobacterium tuberculosis; experiment: Antimicrobial activity against Mycobacterium tuberculosis at pH 6.8 by broth microdilution test; assay type: functional
How it was run: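 Broth macrodilution MIC with an inoculum of 10^5 CFU/ml. Medium was Middlebrook 7H9 with 10% OADC, 0.2% glycerol and 0.05% Tween 80. Medium pH was set to 6 or 6.8 with 4.25% phosphoric acid or 5% dibasic potassium phosphate.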

[3] = tested on: Mycobacterium tuberculosis; experiment: Inhibition of fatty acid synthase 1 in Mycobacterium tuberculosis assessed as incorporation of [1-14C]acetate in C16 biosynthesis at 250 ug/ml at pH 5.5
How it was run: (§1)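 M. tuberculosis was grown from frozen stock in 7H12 to OD600 0.3–0.4, diluted 10-fold and grown 48–72 h more. 10-ml aliquots (OD600 0.2–0.25) were pelleted and resuspended in fresh drug-containing medium for 12 h. Cells were labelled with [1-14C]acetate (1 μCi/ml) for 6 h. Soluble lipids were extracted and saponified, and 14C-labelled C16 was quantified.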

[4] = tested on: Mycobacterium tuberculosis; experiment: Inhibition of fatty acid synthase 1 in Mycobacterium tuberculosis assessed as incorporation of [1-14C]acetate in C16 biosynthesis at 1250 ug/ml at pH 6.0; how it was run: as §1
[5] = tested on: Mycobacterium tuberculosis; experiment: Inhibition of fatty acid synthase 1 in Mycobacterium tuberculosis assessed as incorporation of [1-14C]acetate in C16 biosynthesis at 250 ug/ml; how it was run: as §1
[6] = tested on: Mycobacterium tuberculosis; experiment: Inhibition of fatty acid synthase 1 in Mycobacterium tuberculosis assessed as incorporation of [1-14C]acetate in C16 biosynthesis at 800 ug/ml; how it was run: as §1
[7] = tested on: Mycobacterium tuberculosis; experiment: Inhibition of fatty acid synthase 1 in Mycobacterium tuberculosis assessed as incorporation of [1-14C]acetate in C16 biosynthesis at 1200 ug/ml at pH 6.0; how it was run: as §1

**Q.** For `O=C(O)c1cnccn1` [PYRAZINOIC ACID], which MIC [1] is on record?
**A.** 100 µg/mL (≈ 806 µM)

**Q.** What about the MIC [2] of the same compound?
**A.** 300 µg/mL (≈ 2420 µM)

**Q.** What about the inhibition [3] of the same compound?
**A.** 60%

**Q.** What about the inhibition [4] of the same compound?
**A.** 60%

**Q.** For `NC(=O)c1cnc(Cl)cn1`, which inhibition [5] is on record?
**A.** 94%

**Q.** What does the source list for `CCCOC(=O)c1cnccn1`?
**A.** MIC [1]: 60 µg/mL (≈ 361 µM); inhibition [6]: 96%; MIC [2]: 80 µg/mL (≈ 481 µM)

**Q.** For `NC(=O)c1cnccn1`, which inhibition [7] is on record?
**A.** 88%
